Experimental data published in ChEMBL document CHEMBL1121368, “7-(Aminoacyl) and 7-(aminoalkyl) derivatives of 1,2,6,7-tetrahydroindolo[1,7-ab][1,5]benzodiazepines as potential antidepressant agents” (1980).
Active and inactive are the calls of the source. No cut-off for these calls is given here.

Organism: Mus musculus
Assay: Evaluated for antidepressant activity by its ability to inhibit tetrabenazine-induced (TBZ) ptosis in mice; Inactive
Assay type: functional, organism-based
Details: not given

Row | SMILES | ED50
1 | CNCCCN1c2ccccc2N2CCc3cc(Cl)cc(c32)C1C (stereo unspecified) | inactive
2 | CNCC(=O)N1c2ccccc2N2CCc3cc(Cl)cc(c32)C1C (stereo unspecified) | inactive
3 | CNCCC(=O)N1c2ccccc2N2CCc3cc(Cl)cc(c32)C1C (stereo unspecified) | inactive
4 | CC1c2cc(Cl)cc3c2N(CC3)c2ccccc2N1C(=O)CCN(C)C (stereo unspecified) | inactive
5 | CNCCN1c2ccccc2N2CCc3cc(Cl)cc(c32)C1C (stereo unspecified) | inactive
6 | CC1c2cc(Cl)cc3c2N(CC3)c2ccccc2N1C(=O)CN(C)C (stereo unspecified) | inactive

System: not listed separately
Assay: Evaluated for antidepressant activity by its ability to inhibit tetrabenazine-induced (TBZ) ptosis in mice
Assay type: functional
Details: Mus musculus
Procedure, shortened: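 Mice given tetrabenazine to induce ptosis; inhibition of ptosis scored. Compounds were screened at 20 mg/kg ip. […] ">20" marks activity at the 20 mg/kg ip screening dose without a dose-response run.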

Row | SMILES | ED50
7 | Br.Br.CNCCCN1Cc2cccc3c2N(CC3)c2ccccc21 | 1.5 mg/kg
8 | CNCC(=O)N1Cc2cccc3c2N(CC3)c2ccccc21 | > 20 mg/kg
9 | CNCCN1Cc2cccc3c2N(CC3)c2ccccc21.O=C(O)C(=O)O | > 20 mg/kg
10 | Br.Br.CCCNCCN1c2ccccc2N2CCc3cccc(c32)C1C (stereo unspecified) | > 20 mg/kg
11 | CCCNCC(=O)N1c2ccccc2N2CCc3cccc(c32)C1C (stereo unspecified) | > 20 mg/kg
12 | CC1c2cccc3c2N(CC3)c2ccccc2N1C(=O)CCN1CCN(c2ccccc2)CC1 (stereo unspecified) | > 20 mg/kg
13 | CC1c2cccc3c2N(CC3)c2ccccc2N1C(=O)CN(C)C (stereo unspecified) | 13.5 mg/kg
14 | CCCNCCC(=O)N1c2ccccc2N2CCc3cccc(c32)C1C.Cl (stereo unspecified) | > 20 mg/kg
15 | CN(C)CCCN1Cc2cccc3c2N(CC3)c2ccccc21.Cl.Cl | 16 mg/kg
16 | CNCCCN1c2ccccc2N2CCc3cccc(c32)C1C.Cl.Cl (stereo unspecified) | 9.5 mg/kg
17 | CNCCC(=O)N1c2ccccc2N2CCc3cccc(c32)C1C (stereo unspecified) | 4 mg/kg
18 | CNCCCN1c2ccccc2CCc2ccccc21 [DESIPRAMINE] | 1.5 mg/kg
19 | Br.Br.CNCCN1c2ccccc2N2CCc3cccc(c32)C1C (stereo unspecified) | 8 mg/kg
20 | CN(C)CCN1c2ccccc2N2CCc3cccc(c32)C1CCc1ccccc1.O=C(O)C(=O)O (stereo unspecified) | > 20 mg/kg
21 | CN(C)CCC(=O)N1c2ccccc2N2CCc3cccc(c32)C1C1CCCCC1.Cl (stereo unspecified) | > 20 mg/kg
22 | CN(C)CCC(=O)N1Cc2cccc3c2N(CC3)c2ccccc21 | > 20 mg/kg
23 | Br.Br.CC1c2cccc3c2N(CC3)c2ccccc2N1CCN (stereo unspecified) | 2.2 mg/kg
24 | CC1c2cccc3c2N(CC3)c2ccccc2N1C(=O)CCCN(C)C.Cl (stereo unspecified) | > 20 mg/kg
25 | CC1c2cccc3c2N(CC3)c2ccccc2N1C(=O)CCN(C)C (stereo unspecified) | 16 mg/kg
26 | CC1c2cccc3c2N(CC3)c2ccccc2N1C(=O)CCN1CCCCC1 (stereo unspecified) | > 20 mg/kg
27 | CCN(CC)CCC(=O)N1c2ccccc2N2CCc3cccc(c32)C1C (stereo unspecified) | > 20 mg/kg
28 | CN(C)CCC=C1c2ccccc2CCc2ccccc21 [AMITRIPTYLINE] | 4.5 mg/kg
29 | CN(C)CC(=O)N1Cc2cccc3c2N(CC3)c2ccccc21 | > 20 mg/kg
30 | Br.CC1c2cccc3c2N(CC3)c2ccccc2N1CCN(C)C (stereo unspecified) | 5 mg/kg
31 | CNCC(=O)N1c2ccccc2N2CCc3cccc(c32)C1C (stereo unspecified) | 2 mg/kg
